Experimental data as given in ChEMBL document CHEMBL4673298, “Exploration of Structure-Activity Relationship of Aromatic Aldehydes Bearing Pyridinylmethoxy-Methyl Esters as Novel Antisickling Agents” (J Med Chem, 2020).
Activity calls are given as the source filed them. The calls are words filed in the database; no cut-off is given here.

What was measured:
[1] = Inhibition of sickling in sickle cell RBCs from blood isolated from patient with homozygous SS at 2 mM under hypoxic conditions incubated for 2 hrs; assay type: functional; conditions: Homo sapiens, Erythrocyte
Outline: (§1)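 SS blood, hematocrit 20%, preincubated under air with compound (0.5, 1, 2 mM) for 1 h at 37 °C, then 2 h hypoxia (2.5% O2/97.5% N2) at 37 °C. Aliquots are fixed in 2% glutaraldehyde without air exposure. Cell morphology is scored from bright-field images at 40×. Three biological replicates, mean ± SD.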

[2] = Inhibition of sickling in sickle cell RBCs from blood isolated from patient with homozygous SS at 1 mM under hypoxic conditions incubated for 2 hrs; assay type: functional; conditions: Homo sapiens, Erythrocyte; outline: as §1
[3] = organism: Homo sapiens; assay: Binding affinity to Hemoglobin in normal human whole blood assessed as increase in Hb affinity for oxygen incubated for 1.5 hrs by oxygen equilibrium curve study; assay type: tissue-based
Outline: (§2)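 Normal human whole blood, hematocrit 30%, incubated with or without compound in DMSO (0.5, 1.0 or 2.0 mM; 2 mM for the time course) at 37 °C. The blood is tonometered about 7 min at 37 °C against gas with 0.804, 2.935 and 5.528% O2 (6, 20, 40 mmHg). sO2 and pO2 are read on a blood gas analyzer. ΔP50% is taken relative to no compound. Time course sampled at 1, 2, 4, 8, 12, 24 h.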

[4] = test system: Red blood cell; assay: Binding affinity to Hemoglobin in sickle cell RBCs from blood isolated from patient with homozygous SS assessed as increase in Hb affinity shift for oxygen at 0.5 mM under hypoxic conditions incubated for 2 hrs by oxygen equilibrium curve study; assay type: tissue-based; conditions: Homo sapiens
Outline: (§3)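 SS blood, hematocrit 20%, incubated under air with compound (0.5, 1, 2 mM) at 37 °C for 1 h, then hypoxic (2.5% O2/97.5% N2) at 37 °C for 2 h. Cells are washed in PBS and hemolyzed hypotonically. Lysate in 0.1 M potassium phosphate pH 7.0 is run by Hemox analysis for P50. ΔP50 is given as percent of DMSO control. Three biological replicates, mean ± SD.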

[5] = test system: Red blood cell; assay: Binding affinity to Hemoglobin in sickle cell RBCs from blood isolated from patient with homozygous SS assessed as increase in hemoglobin modification under hypoxic conditions incubated for 2 hrs […]; assay type: tissue-based; conditions: Homo sapiens
Outline: (§4)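 SS blood, hematocrit 20%, incubated under air with compound (0.5, 1, 2 mM) at 37 °C for 1 h, then hypoxic (2.5% O2/97.5% N2) at 37 °C for 2 h. Cells are washed and hemolyzed. Lysate is run on weak cation-exchange HPLC to quantify Hb adduct (modified Hb). Three biological replicates, mean ± SD.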

[6] = test system: Red blood cell; assay: Binding affinity to Hemoglobin in sickle cell RBCs from blood isolated from patient with homozygous SS assessed as increase in hemoglobin modification at 0.5 mM under hypoxic conditions incubated for 2 hrs […]; assay type: tissue-based; conditions: Homo sapiens; outline: as §4
[7] = Inhibition of sickling in sickle cell RBCs from blood isolated from patient with homozygous SS at 0.5 mM under hypoxic conditions incubated for 2 hrs; assay type: functional; conditions: Homo sapiens, Erythrocyte; outline: as §1
[8] = test system: Red blood cell; assay: Binding affinity to Hemoglobin in sickle cell RBCs from blood isolated from patient with homozygous SS assessed as increase in Hb affinity for oxygen under hypoxic conditions incubated for 2 hrs by oxygen equilibrium curve study; assay type: tissue-based; conditions: Homo sapiens; outline: as §3
[9] = test system: Red blood cell; assay: Binding affinity to Hemoglobin in sickle cell RBCs from blood isolated from patient with homozygous SS assessed as increase in hemoglobin modification at 1 mM under hypoxic conditions incubated for 2 hrs […]; assay type: tissue-based; conditions: Homo sapiens; outline: as §4
[10] = test system: Erythrocyte; assay: Inhibition of sickling in sickle cell RBCs from blood isolated from patient with homozygous SS under hypoxic conditions incubated for 2 hrs; assay type: functional, tissue-based; conditions: Homo sapiens; outline: as §1
[11] = test system: Red blood cell; assay: Binding affinity to Hemoglobin in sickle cell RBCs from blood isolated from patient with homozygous SS assessed as increase in Hb affinity shift for oxygen at 1 mM under hypoxic conditions incubated for 2 hrs by oxygen equilibrium curve study; assay type: tissue-based; conditions: Homo sapiens; outline: as §3
[12] = test system: Red blood cell; assay: Binding affinity to Hemoglobin in sickle cell RBCs from blood isolated from patient with homozygous SS assessed as increase in Hb affinity shift for oxygen at 2 mM under hypoxic conditions incubated for 2 hrs by oxygen equilibrium curve study; assay type: tissue-based; conditions: Homo sapiens; outline: as §3
[13] = test system: Red blood cell; assay: Binding affinity to Hemoglobin in sickle cell RBCs from blood isolated from patient with homozygous SS assessed as increase in hemoglobin modification at 2 mM under hypoxic conditions incubated for 2 hrs […]; assay type: tissue-based; conditions: Homo sapiens; outline: as §4
[14] = organism: Homo sapiens; assay: Binding affinity to Hemoglobin in normal human whole blood assessed as increase in Hb affinity for oxygen at 2 mM by oxygen equilibrium curve study; assay type: tissue-based; outline: as §2
[15] = test system: Mus musculus; assay: Induction of in-vivo hemoglobin-O2 affinity shifts in C57BL/6 mouse at 150 mg/kg, ip dosed as single administration measured after 3 to 6 hrs by oxygen equilibrium curve study; assay type: functional, organism-based; conditions: time 3-6 hrs, TDE = time-dependent effect
Outline: (§5)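 C57BL/6 mice (3 male, 3 female) receive a single intraperitoneal dose of 150 mg/kg. Blood is drawn by submandibular bleeding before dosing and at 1, 3 and 6 h, then hemolyzed. Hb modification and Hb-O2 affinity shift are measured; n = 6.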

[16] = Induction of in-vivo hemoglobin-O2 affinity shifts in C57BL/6 mouse at 150 mg/kg, ip dosed as single administration measured after 6 hrs by oxygen equilibrium curve study; assay type: functional; outline: as §5
[17] = Induction of in-vivo modification of intracellular hemoglobin in C57BL/6 mouse at 150 mg/kg, ip dosed as single administration measured after 6 hrs by cation-exchange HPLC analysis
[18] = test system: Mus musculus; assay: Induction of in-vivo modification of intracellular hemoglobin in C57BL/6 mouse at 150 mg/kg, ip dosed as single administration measured after 1 to 6 hrs by cation-exchange HPLC analysis; assay type: functional, organism-based; conditions: time 1-6 hrs, TDE = time-dependent effect; outline: as §5

| SMILES | inhibition at 2000 µM [1] [%] | inhibition at 1000 µM [2] [%] | Activity [3] | Activity [4] [%] | Activity [5] | Activity [6] [%] | inhibition at 500 µM [7] [%] | Activity [8] | Activity [9] [%] | inhibition [10] | Activity [11] [%] | Activity [12] [%] | Activity [13] [%] | Activity [14] | Activity ([14]; TDE = time-dependent effect) | Activity [15] | Activity [16] [%] | Activity [17] [%] | Activity [18] |
| --- | --- | --- | --- | --- | --- | --- | --- | --- | --- | --- | --- | --- | --- | --- | --- | --- | --- | --- | --- |
| COC(=O)c1ncccc1COc1ccc(OC)cc1C=O | 99.1 | 97.7 | inactive | 4.4 | Dose-dependent effect | 30.2 | 37.6 | Dose-dependent effect | 62.3 | Dose-dependent effect | 13.9 | 25.4 | 79.2 | inactive |  |  |  |  |  |
| COC(=O)c1cccnc1COc1ccc(OC)cc1C=O | 99 | 71.7 | Dose-dependent effect | 5.9 | Dose-dependent effect | 32.1 | 41.8 | Dose-dependent effect | 49.9 | Dose-dependent effect | 12.8 | 21.3 | 67.5 |  | Tde |  |  |  |  |
| COC(=O)c1cncc(COc2ccc(OC)cc2C=O)c1 | > 90 |  | Dose-dependent effect |  | Dose-dependent effect |  |  | Dose-dependent effect | 60 | Dose-dependent effect |  |  | < 100 |  | Tde |  |  |  |  |
| COC(=O)c1ccc(COc2ccc(OC)cc2C=O)cn1 | 96.5 | 81.6 | Dose-dependent effect | 9.9 | Dose-dependent effect | 36.1 | 29.1 | Dose-dependent effect | 64 | Dose-dependent effect | 19.5 | 32.3 | 81.3 |  | Tde |  |  |  |  |
| COC(=O)c1ccc(COc2cccc(O)c2C=O)nc1 |  |  | inactive |  |  |  |  |  |  |  |  |  |  | inactive |  |  |  |  |  |
| COC(=O)c1ccc(COc2ccc(OC)cc2C=O)nc1 |  |  | inactive |  |  |  |  |  |  |  |  |  |  | inactive |  |  |  |  |  |
| COC(=O)c1ccnc(COc2cccc(O)c2C=O)c1 | > 90 |  | Dose-dependent effect |  | Dose-dependent effect |  |  | Dose-dependent effect | > 80 | Dose-dependent effect |  |  | < 100 |  | Tde |  |  |  |  |
| COC(=O)c1ncccc1COc1cccc(O)c1C=O | > 90 |  | inactive |  | Dose-dependent effect |  |  | Dose-dependent effect |  | Dose-dependent effect |  |  |  | inactive |  |  |  |  |  |
| CC(C)n1nccc1-c1ncccc1COc1cccc(O)c1C=O [VOXELOTOR] |  | 98 |  | 41 |  | 55 | 56 |  | 100 |  | 80 |  |  |  |  |  |  |  |  |
| COC(=O)c1cncc(COc2cccc(O)c2C=O)c1 | > 90 |  |  |  | Dose-dependent effect |  |  | Dose-dependent effect | 60 | Dose-dependent effect |  |  | < 100 |  |  |  |  |  |  |
| COC(=O)c1ccc(COc2cccc(O)c2C=O)cn1 | 98.9 | 90.7 | Dose-dependent effect | 16.3 | Dose-dependent effect | 47.8 | 39.5 | Dose-dependent effect | 92.5 | Dose-dependent effect | 44.2 | 60.1 | 100 |  | Tde |  |  |  |  |
| COC(=O)c1cccc(COc2ccc(OC)cc2C=O)n1 | 88 | 48.2 | inactive | 4.8 | Dose-dependent effect | 20.9 | 17.5 | Dose-dependent effect | 41.7 | Dose-dependent effect | 20.1 | 37.1 | 63.8 | inactive |  |  |  |  |  |
| COc1ccc(OCc2cccc(CO)n2)c(C=O)c1 | > 90 | 47 |  |  | Dose-dependent effect |  | 26 | Dose-dependent effect | 60 | Dose-dependent effect |  |  | 80 |  |  | Tde | 1 | 1.5 | Tde |
